In ChEMBL document CHEMBL4007404, “Identification of High-Potency Human TLR8 and Dual TLR7/TLR8 Agonists in Pyrimidine-2,4-diamines” (J Med Chem, 2017):
The source made the active and inactive calls. The rule behind the calls is not given here.

How the values were obtained:
Type in all cases: cell-based
[1] = biological target: T1, Toll-like receptor 9 (Homo sapiens) (UniProt Q9NR96); experiment: Activity at human TLR9 expressed in HEK293 cells co-expressing secreted alkaline phosphatase assessed as induction of NF-kappaB/AP-1 promoter activity by measuring increase in secreted alkaline phosphatase level by spectrophotometric method
T1 sequence (whole entry): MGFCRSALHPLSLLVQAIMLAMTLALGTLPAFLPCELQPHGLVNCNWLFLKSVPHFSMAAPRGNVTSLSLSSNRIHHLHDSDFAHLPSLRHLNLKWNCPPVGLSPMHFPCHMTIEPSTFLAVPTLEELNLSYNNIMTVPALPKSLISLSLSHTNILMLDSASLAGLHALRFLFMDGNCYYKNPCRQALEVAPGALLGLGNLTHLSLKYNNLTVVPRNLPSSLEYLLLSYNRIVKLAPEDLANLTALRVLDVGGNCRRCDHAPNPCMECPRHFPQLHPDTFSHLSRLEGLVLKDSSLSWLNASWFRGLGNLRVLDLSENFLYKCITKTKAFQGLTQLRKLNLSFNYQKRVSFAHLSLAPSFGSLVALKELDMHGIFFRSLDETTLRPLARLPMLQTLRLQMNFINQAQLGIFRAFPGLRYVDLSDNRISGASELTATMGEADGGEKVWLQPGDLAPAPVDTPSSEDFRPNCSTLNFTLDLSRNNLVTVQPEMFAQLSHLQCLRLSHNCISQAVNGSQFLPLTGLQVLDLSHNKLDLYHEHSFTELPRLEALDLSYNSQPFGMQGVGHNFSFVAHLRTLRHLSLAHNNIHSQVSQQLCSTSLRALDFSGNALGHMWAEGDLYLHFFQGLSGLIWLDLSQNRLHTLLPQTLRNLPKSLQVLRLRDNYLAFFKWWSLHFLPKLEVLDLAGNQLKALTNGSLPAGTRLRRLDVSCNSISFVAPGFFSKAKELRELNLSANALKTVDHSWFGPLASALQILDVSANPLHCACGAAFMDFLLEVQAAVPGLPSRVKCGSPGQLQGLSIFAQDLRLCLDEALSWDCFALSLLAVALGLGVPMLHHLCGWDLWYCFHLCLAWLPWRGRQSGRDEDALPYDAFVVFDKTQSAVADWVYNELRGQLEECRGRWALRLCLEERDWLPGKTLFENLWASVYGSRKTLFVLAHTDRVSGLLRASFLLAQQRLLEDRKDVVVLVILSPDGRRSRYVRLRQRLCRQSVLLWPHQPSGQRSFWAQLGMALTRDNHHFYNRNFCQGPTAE
Summary of the method: (§1)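 HEK293 cells stably co-transfected with the relevant human TLR (2, 3, 4, 5, 7, 8 or 9) plus an NF-κB/AP-1-driven secreted alkaline phosphatase reporter, kept in selection medium. Cells at ~10⁵ cells/ml were exposed to graded concentrations of stimuli in 384-well format, liquid-handler assisted. Supernatant sAP was read at 620 nm with an alkaline phosphatase-specific chromogen.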

[2] = biological target: Toll-like receptor 2 (Homo sapiens) (UniProt O60603); experiment: Activity at human TLR2 expressed in HEK293 cells co-expressing secreted alkaline phosphatase assessed as induction of NF-kappaB/AP-1 promoter activity by measuring increase in secreted alkaline phosphatase level by spectrophotometric method; summary of the method: as §1
[3] = biological target: T2, Toll-like receptor 7 (Homo sapiens, UniProt Q9NYK1); experiment: Agonist activity at human TLR7 expressed in HEK293 cells co-expressing secreted alkaline phosphatase assessed as induction of NF-kappaB/AP-1 promoter activity by measuring increase in secreted alkaline phosphatase level by spectrophotometric method; summary of the method: as §1
T2 sequence (Q9NYK1 whole entry): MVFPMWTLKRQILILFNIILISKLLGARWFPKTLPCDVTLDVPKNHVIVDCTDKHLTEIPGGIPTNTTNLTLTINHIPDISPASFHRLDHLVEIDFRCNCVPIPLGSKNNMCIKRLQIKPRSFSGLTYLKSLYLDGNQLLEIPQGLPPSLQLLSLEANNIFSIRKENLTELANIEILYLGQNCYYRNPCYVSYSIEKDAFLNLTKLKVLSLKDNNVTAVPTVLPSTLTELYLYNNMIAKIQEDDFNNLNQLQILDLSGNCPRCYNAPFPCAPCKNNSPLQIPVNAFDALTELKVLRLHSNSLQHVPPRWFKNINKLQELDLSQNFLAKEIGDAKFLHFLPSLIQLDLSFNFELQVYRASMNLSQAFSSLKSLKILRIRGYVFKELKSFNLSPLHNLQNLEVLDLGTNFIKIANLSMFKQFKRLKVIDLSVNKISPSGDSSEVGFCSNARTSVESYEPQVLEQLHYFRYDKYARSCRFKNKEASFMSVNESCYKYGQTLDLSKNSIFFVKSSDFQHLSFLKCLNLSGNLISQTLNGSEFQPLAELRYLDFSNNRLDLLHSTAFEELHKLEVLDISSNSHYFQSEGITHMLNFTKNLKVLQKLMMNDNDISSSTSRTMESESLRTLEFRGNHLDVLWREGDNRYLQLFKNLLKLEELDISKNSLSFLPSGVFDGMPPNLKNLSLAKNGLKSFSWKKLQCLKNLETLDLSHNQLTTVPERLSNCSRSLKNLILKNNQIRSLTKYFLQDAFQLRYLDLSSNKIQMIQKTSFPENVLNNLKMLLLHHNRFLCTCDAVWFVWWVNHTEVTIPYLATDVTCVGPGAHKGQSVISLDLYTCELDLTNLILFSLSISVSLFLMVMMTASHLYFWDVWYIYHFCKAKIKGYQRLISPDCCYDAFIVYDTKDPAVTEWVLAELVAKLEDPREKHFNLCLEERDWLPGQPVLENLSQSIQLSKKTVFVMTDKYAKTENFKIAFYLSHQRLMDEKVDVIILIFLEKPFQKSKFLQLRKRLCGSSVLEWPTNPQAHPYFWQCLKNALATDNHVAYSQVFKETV

[4] = biological target: Toll-like receptor 5 (Homo sapiens) (UniProt O60602); experiment: Activity at human TLR5 expressed in HEK293 cells co-expressing secreted alkaline phosphatase assessed as induction of NF-kappaB/AP-1 promoter activity by measuring increase in secreted alkaline phosphatase level by spectrophotometric method; summary of the method: as §1
Sequence of Toll-like receptor 5 (Homo sapiens) (O60602 whole entry): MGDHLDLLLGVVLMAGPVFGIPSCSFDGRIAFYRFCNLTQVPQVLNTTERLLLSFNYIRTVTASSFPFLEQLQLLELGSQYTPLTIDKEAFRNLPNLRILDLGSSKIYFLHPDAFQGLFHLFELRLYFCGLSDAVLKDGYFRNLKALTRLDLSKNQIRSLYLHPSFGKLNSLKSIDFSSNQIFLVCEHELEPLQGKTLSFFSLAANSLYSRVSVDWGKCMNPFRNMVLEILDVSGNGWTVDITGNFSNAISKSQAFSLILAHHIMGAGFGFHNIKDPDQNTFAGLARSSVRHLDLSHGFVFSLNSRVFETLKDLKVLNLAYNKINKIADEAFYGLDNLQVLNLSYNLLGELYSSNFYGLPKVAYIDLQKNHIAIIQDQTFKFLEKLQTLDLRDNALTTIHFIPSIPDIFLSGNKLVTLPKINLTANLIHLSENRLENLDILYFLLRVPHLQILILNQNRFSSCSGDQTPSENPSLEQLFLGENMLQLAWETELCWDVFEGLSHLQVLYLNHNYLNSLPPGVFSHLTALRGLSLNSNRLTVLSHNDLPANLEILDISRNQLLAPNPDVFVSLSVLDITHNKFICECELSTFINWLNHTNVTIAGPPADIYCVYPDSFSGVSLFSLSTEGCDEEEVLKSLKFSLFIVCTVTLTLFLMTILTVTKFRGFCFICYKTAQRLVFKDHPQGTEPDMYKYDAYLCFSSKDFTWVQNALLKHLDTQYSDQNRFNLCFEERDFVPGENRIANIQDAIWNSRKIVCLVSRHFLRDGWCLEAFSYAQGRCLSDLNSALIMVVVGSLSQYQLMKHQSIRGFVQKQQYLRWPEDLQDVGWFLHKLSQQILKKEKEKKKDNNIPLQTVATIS

Sequence of Toll-like receptor 2 (Homo sapiens) (O60603 whole entry): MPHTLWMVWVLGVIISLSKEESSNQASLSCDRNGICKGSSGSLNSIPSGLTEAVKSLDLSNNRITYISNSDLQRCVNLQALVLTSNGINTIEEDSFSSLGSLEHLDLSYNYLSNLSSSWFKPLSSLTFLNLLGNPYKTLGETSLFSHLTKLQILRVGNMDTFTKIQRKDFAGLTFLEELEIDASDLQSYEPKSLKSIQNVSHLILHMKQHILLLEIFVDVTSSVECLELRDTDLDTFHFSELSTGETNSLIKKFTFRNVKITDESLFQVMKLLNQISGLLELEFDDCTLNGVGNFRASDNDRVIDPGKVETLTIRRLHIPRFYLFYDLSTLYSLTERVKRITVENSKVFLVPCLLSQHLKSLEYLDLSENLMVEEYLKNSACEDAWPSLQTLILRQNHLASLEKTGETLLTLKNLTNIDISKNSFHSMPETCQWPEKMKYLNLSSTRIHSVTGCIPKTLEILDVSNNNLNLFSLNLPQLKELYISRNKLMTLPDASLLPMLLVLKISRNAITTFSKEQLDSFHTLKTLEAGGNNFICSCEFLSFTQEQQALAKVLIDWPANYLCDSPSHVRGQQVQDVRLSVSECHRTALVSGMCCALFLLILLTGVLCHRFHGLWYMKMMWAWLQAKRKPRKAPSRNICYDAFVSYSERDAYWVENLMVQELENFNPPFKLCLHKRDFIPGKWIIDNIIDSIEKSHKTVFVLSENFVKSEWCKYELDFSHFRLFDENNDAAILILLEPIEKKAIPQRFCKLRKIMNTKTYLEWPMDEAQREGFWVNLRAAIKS

Row | SMILES | Activity [1] | Activity [2] | EC50 [3] [nM] | Activity [4]
1 | CCCCNc1nc(N)nc(C)c1CCCCO | inactive | inactive | 1020 | inactive
2 | CCCCNc1nc(N)nc(C)c1CCCN1Cc2ccccc2C1 | inactive | inactive | 375 | inactive
3 | CCCCNc1nc(N)nc(C)c1CCCN(C)C | inactive | inactive | 958 | inactive
4 | C#Cc1c(C)nc(N)nc1NCCCC | inactive | inactive |  | inactive
5 | CCCCNc1nc(N)nc(C)c1CCCn1cccn1 | inactive | inactive | 398 | inactive
6 | CCCCNc1nc(N)nc(C)c1CCCN(CC)CC | inactive | inactive |  | inactive
7 | CCCCNc1nc(N)nc(C)c1C | inactive | inactive | 3400 | inactive
8 | CCCCNc1nc(N)nc(C)c1CCCn1ccc2ccccc21 | inactive | inactive | 140 | inactive
9 | CCCCNc1nc(N)nc(C)c1CCCN1CCNCC1 | inactive | inactive | 1640 | inactive
10 | CCCCCc1c(C)nc(N)nc1NCCCC | inactive | inactive | 510 | inactive
11 | CCCCNc1nc(N)nc(C)c1CCCN(C)CCOC | inactive | inactive | 1240 | inactive
12 | CCCCNc1nc(N)nc(C)c1CCCn1cncn1 | inactive | inactive | 1160 | inactive
13 | CCCC#Cc1c(C)nc(N)nc1NCCCC | inactive | inactive |  | inactive
14 | CCCCNc1nc(N)nc(C)c1CC | inactive | inactive | 1270 | inactive
15 | CCCCNc1nc(N)nc(C)c1CCCN1CCCC1 | inactive | inactive | 562 | inactive
16 | CCCCNc1nc(N)nc(C)c1CCCN1CCCCC1 | inactive | inactive | 710 | inactive
17 | CCCCNc1nc(N)nc(C)c1CCCN1CCN(C(=O)OC(C)(C)C)CC1 | inactive | inactive |  | inactive
18 | CCCCNc1nc(N)nc(C)c1CCCC | inactive | inactive | 590 | inactive
19 | CCCCNc1nc(N)nc(C)c1CCc1ccccc1 | inactive | inactive | 2820 | inactive

Row | SMILES | Activity [1] | Activity [2] | EC50 [3] [nM] | Activity [4]
20 | CCCCNc1nc(N)nc(C)c1C#CCN1CCCCC1 | inactive | inactive |  | inactive
21 | CCCCNc1nc(N)nc(C)c1CCCCc1ccccc1 | inactive | inactive | 262 | inactive
22 | CCCCNc1nc(N)nc(C)c1CCCc1ccccc1 | inactive | inactive | 194 | inactive
23 | CCCCNc1nc(N)nc(C)c1C#C[Si](C)(C)C | inactive | inactive |  | inactive
24 | CCCCNc1nc(N)nc(C)c1CCCC(C)(C)O | inactive | inactive | 2890 | inactive
25 | CCCCNc1nc(N)nc(C)c1CCCN1CCSCC1 | inactive | inactive | 714 | inactive
26 | CCCCNc1nc(N)nc(C)c1CCC(C)(C)O | inactive | inactive | 3260 | inactive
27 | CCCCNc1nc(N)nc(C)c1CCCC1CCCCC1 | inactive | inactive | 1100 | inactive
28 | CCCCNc1nc(N)nc(C)c1C#CCc1ccccc1 | inactive | inactive |  | inactive
29 | CCCCNc1nc(N)nc(C)c1CCCN1CCN(c2ccccc2)CC1 | inactive | inactive | 1160 | inactive
30 | CCCCNc1nc(N)nc(C)c1CCCCCc1ccccc1 | inactive | inactive | 265 | inactive
31 | CCCCNc1nc(N)nc(C)c1CCCCN1CCOCC1 | inactive | inactive | 1400 | inactive
32 | CCCCNc1nc(N)nc(C)c1CCCN1CCN(C)CC1 | inactive | inactive | 251 | inactive
33 | CCCCNc1nc(N)nc(C)c1CCCN1CCOCC1 | inactive | inactive | 46 | inactive
34 | CCCCNc1nc(N)nc(C)c1CCCN1C(=O)c2ccccc2C1=O | inactive | inactive | 1290 | inactive
35 | CCCCNc1nc(N)nc(C)c1CCCN1CCCCCC1 | inactive | inactive | 730 | inactive
36 | CCCCNc1nc(N)nc(C)c1C#CCN1CCOCC1 | inactive | inactive |  | inactive
37 | CCCCNc1nc(N)nc(C)c1CCCn1c(C)nc2ccccc21 | inactive | inactive | 379 | inactive
